In ChEMBL document CHEMBL1128525, “The role of water molecules in the structure-based design of (5-hydroxynorvaline)-2-cyclosporin: synthesis, biological activity, and crystallographic analysis with cyclophilin A” (J Med Chem, 1995):

Experiments:
[1] = molecular target: T1, Peptidyl-prolyl cis-trans isomerase A (Homo sapiens, UniProt P62937); assay: In vitro binding affinity against cyclophilin A by rotamase assay
[2] = molecular target: T1, Peptidyl-prolyl cis-trans isomerase A; assay: In vitro binding affinity against cyclophilin A by ELISA
Mus musculus = species: Mus musculus; assay: The compound was evaluated in vitro for the immunosuppressive activity in mouse mixed lymphocyte reaction (MLR_M); format: functional
Procedure, shortened: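 Cellular immunosuppression read in the mouse mixed lymphocyte reaction or the interleukin-2 reporter gene assay. The IC50 in nM is the mean of three independent experiments.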

T1 sequence (P62937 whole entry): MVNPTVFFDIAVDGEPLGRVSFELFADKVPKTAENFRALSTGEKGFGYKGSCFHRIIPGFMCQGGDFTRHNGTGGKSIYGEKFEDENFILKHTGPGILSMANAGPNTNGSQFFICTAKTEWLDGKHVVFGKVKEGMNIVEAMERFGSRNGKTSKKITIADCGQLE

SMILES	IC50 [1] [µM]	IC50 [2] [µM]	IC50 (Mus musculus) [µM]
C/C=C/C[C@@H](C)[C@@H](O)[C@H]1C(=O)N[C@@H](CCC)C(=O)N(C)CC(=O)N(C)[C@@H](CC(C)C)C(=O)N[C@@H](C(C)C)C(=O)N(C)[C@@H](CC(C)C)C(=O)N[C@@H](C)C(=O)N[C@H](C)C(=O)N(C)[C@@H](CC(C)C)C(=O)N(C)[C@@H](CC(C)C)C(=O)N(C)[C@@H](C(C)C)C(=O)N1C [GECLOSPORIN]	0.13	0.31	0.046
C/C=C/C[C@@H](C)[C@@H](O)[C@@H]1C(=O)N[C@H](CCCO)C(=O)N(C)CC(=O)N(C)[C@H](CC(C)C)C(=O)N[C@H](C(C)C)C(=O)N(C)[C@H](CC(C)C)C(=O)N[C@H](C)C(=O)N[C@@H](C)C(=O)N(C)[C@H](CC(C)C)C(=O)N(C)[C@H](CC(C)C)C(=O)N(C)[C@H](C(C)C)C(=O)N1C	0.256	0.45	0.14
C/C=C/C[C@@H](C)[C@@H](O)[C@@H]1C(=O)N[C@H](CCC)C(=O)N(C)[C@@H](CO)C(=O)N(C)[C@H](CC(C)C)C(=O)N[C@H](C(C)C)C(=O)N(C)[C@H](CC(C)C)C(=O)N[C@H](C)C(=O)N[C@@H](C)C(=O)N(C)[C@H](CC(C)C)C(=O)N(C)[C@H](CC(C)C)C(=O)N(C)[C@H](C(C)C)C(=O)N1C	0.048	0.093	0.056
